Results: ChEMBL document CHEMBL1126160, “Synthesis and structure-activity relationships of 7-diazabicycloalkylquinolones, including danofloxacin, a new quinolone antibacterial agent for veterinary medicine” (J Med Chem, 1992)
≈ marks a conversion by molar mass, not a printed value.

How the values were obtained:
Type in all cases: functional
Phocaeicola vulgatus = experiment: In vitro antibacterial activity against anaerobically grown Bacteroides vulgatus (78D029)
Summary of the method: (§1)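 Agar dilution MICs. Anaerobic strains were tested on tryptose agar with 5% bovine blood and incubated 48 h at 39 °C in an anaerobe chamber under N2/CO2/H2 (80:10:10).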

[1] = In vitro antibacterial activity against Aerobically grown Pasteurella haemolytica (59B018); conditions: Mannheimia haemolytica
Summary of the method: (§2)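 Agar dilution MICs. Aerobic strains were tested on brain heart infusion agar and incubated aerobically at 37 °C for 18–20 h.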

Clostridium perfringens = experiment: microbe, parasite or virus in culture
Pasteurella multocida = experiment: In vitro antibacterial activity against aerobically grown Pasteurella multocida (59A006); summary of the method: as §2
Salmonella enterica = experiment: In vitro antibacterial activity against aerobically grown Salmonella choleraesuis (58B015)
[2] = tested on: Actinobacillus pleuropneumoniae; experiment: In vitro antibacterial activity against anaerobically grown Actinobacillus pleuropneumoniae ([…]); summary of the method: as §1
Escherichia coli [3] = experiment: In vitro antibacterial activity against aerobically grown Escherichia coli (51A538); summary of the method: as §2
Staphylococcus aureus = experiment: In vitro antibacterial activity against aerobically grown Staphylococcus aureus (54B004); summary of the method: as §2
[4] = tested on: Bordetella bronchiseptica; experiment: In vitro antibacterial activity against aerobically grown Bordetella bronchiseptica (73A009); summary of the method: as §2
[5] = In vitro evaluation for antibacterial activity against anaerobically grown Treponema hyodysenteriae (94A007); conditions: Brachyspira hyodysenteriae
Escherichia coli [6] = experiment: Escherichia coli DNA cleavage endpoint value which is the minimum amount required (in micro g/mL) to induce detectable cleavage of supercoiled pBR322 substrate to linear form (gyrase); conditions: read-out: MIC
Summary of the method: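 DNA gyrase A and B subunits were purified from E. coli overproducers. About 2 units of holoenzyme were incubated with pBR322 in Tris-HCl pH 7.5 containing MgCl2, spermidine, DTT, 0.2 mM ATP, BSA and tRNA. Drug was added as 2-fold serial dilutions, and reactions ran for 60 min at 25 °C. Reactions were stopped with SDS and proteinase K, then run on agarose and stained with ethidium. The endpoint was the lowest concentration giving detectable linear DNA.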

Trueperella pyogenes = experiment: In vitro antibacterial activity against anaerobically grown Actinomyces pyogenes (14D002); summary of the method: as §1

Structure (SMILES)	MIC (Phocaeicola vulgatus) [mg/L]	MIC [1] [mg/L]	MIC (Clostridium perfringens) [mg/L]	MIC (Pasteurella multocida) [mg/L]	MIC (Salmonella enterica) [mg/L]	MIC [2] [mg/L]	MIC (Escherichia coli [3]) [mg/L]	MIC (Staphylococcus aureus) [mg/L]	MIC [4] [mg/L]	MIC [5] [mg/L]	minimum concentration inducing gyrase-mediated DNA cleavage (Escherichia coli [6]) [µg/mL]	MIC (Trueperella pyogenes) [mg/L]
CN1[C@@H]2CC[C@H]1CN(c1c(F)cc3c(=O)c(C(=O)O)cn(C4CC4)c3c1Cl)C2	0.78 (≈ 1.92 µM)	0.2 (≈ 0.493 µM)	0.78 (≈ 1.92 µM)	0.05 (≈ 0.123 µM)	0.78 (≈ 1.92 µM)	0.2 (≈ 0.493 µM)	0.39 (≈ 0.961 µM)	0.39 (≈ 0.961 µM)	> 1.56	> 3.13	1.56	3.13 (≈ 7.71 µM)
Cl.O.O=C(O)c1cn(CCF)c2cc(N3CCN4CCC3CC4)c(F)cc2c1=O	> 3.13	0.02	0.2	0.05	0.1	0.02	0.2	0.78	1.56	1.56	0.39	> 3.13
O=C(O)c1cn(C2CC2)c2c(Cl)c(N3C[C@@H]4C[C@H]3CN4)c(F)cc2c1=O	0.1 (≈ 0.265 µM)	0.005 (≈ 0.0132 µM)	0.1 (≈ 0.265 µM)	0.005 (≈ 0.0132 µM)	0.02 (≈ 0.0529 µM)	0.005 (≈ 0.0132 µM)	0.02 (≈ 0.0529 µM)	0.2 (≈ 0.529 µM)	0.39 (≈ 1.03 µM)	1.56 (≈ 4.13 µM)	0.09	0.39 (≈ 1.03 µM)
C=Cn1cc(C(=O)O)c(=O)c2cc(F)c(N3C[C@H]4CC[C@@H](C3)N4C)cc21	6.25 (≈ 17.5 µM)	0.39 (≈ 1.09 µM)	0.78 (≈ 2.18 µM)	0.1 (≈ 0.28 µM)	0.78 (≈ 2.18 µM)	0.2 (≈ 0.56 µM)	0.78 (≈ 2.18 µM)	0.2 (≈ 0.56 µM)	12.5 (≈ 35 µM)	1.56 (≈ 4.37 µM)	0.39	3.13 (≈ 8.76 µM)
O=C(O)c1cn(-c2ccc(F)cc2)c2c(F)c(N3C[C@@H]4C[C@H]3CN4)c(F)cc2c1=O	> 3.13	0.1 (≈ 0.241 µM)	0.2 (≈ 0.481 µM)	0.1 (≈ 0.241 µM)	0.2 (≈ 0.481 µM)	0.1 (≈ 0.241 µM)	0.1 (≈ 0.241 µM)	0.78 (≈ 1.88 µM)	> 1.56	0.78 (≈ 1.88 µM)	0.78	> 3.13
CN1C2CC[C@@H]1CCN(c1cc3c(cc1F)c(=O)c(C(=O)O)cn3CCF)C2	> 3.13	1.56 (≈ 3.99 µM)	1.56 (≈ 3.99 µM)	0.39 (≈ 0.996 µM)	> 1.56	0.39 (≈ 0.996 µM)	1.56 (≈ 3.99 µM)	0.78 (≈ 1.99 µM)	1.56 (≈ 3.99 µM)	> 3.13	3.12	> 3.13
CN1C2CC[C@@H]1CCN(c1nc3c(cc1F)c(=O)c(C(=O)O)cn3C1CC1)C2	> 3.13	0.39 (≈ 1.01 µM)	0.78 (≈ 2.02 µM)	0.1 (≈ 0.259 µM)	0.78 (≈ 2.02 µM)	0.2 (≈ 0.518 µM)	0.39 (≈ 1.01 µM)	0.78 (≈ 2.02 µM)	0.78 (≈ 2.02 µM)	3.13 (≈ 8.1 µM)	3.12	> 3.13
CN1C2CC[C@@H]1CCN(c1c(F)cc3c(=O)c(C(=O)O)cn(C4CC4)c3c1F)C2	0.78 (≈ 1.93 µM)	0.1 (≈ 0.248 µM)	0.39 (≈ 0.967 µM)	0.02 (≈ 0.0496 µM)	0.1 (≈ 0.248 µM)	0.1 (≈ 0.248 µM)	0.1 (≈ 0.248 µM)	0.2 (≈ 0.496 µM)	> 1.56	> 3.13	0.39	1.56 (≈ 3.87 µM)
CN1C[C@@H]2C[C@H]1CN2c1c(F)cc2c(=O)c(C(=O)O)cn(-c3ccc(F)cc3F)c2c1Cl	0.78 (≈ 1.68 µM)	0.1 (≈ 0.216 µM)	0.39 (≈ 0.841 µM)	0.01 (≈ 0.0216 µM)	0.39 (≈ 0.841 µM)	0.1 (≈ 0.216 µM)	0.2 (≈ 0.431 µM)	0.2 (≈ 0.431 µM)	> 1.56	> 3.13	3.12	3.13 (≈ 6.75 µM)
O=C(O)c1cn(-c2ccc(F)cc2)c2cc(N3C[C@@H]4C[C@H]3CN4)c(F)cc2c1=O	3.13 (≈ 7.88 µM)	0.1 (≈ 0.252 µM)	0.2 (≈ 0.503 µM)	0.02 (≈ 0.0503 µM)	0.2 (≈ 0.503 µM)	0.1 (≈ 0.252 µM)	0.1 (≈ 0.252 µM)	0.78 (≈ 1.96 µM)	> 1.56	1.56 (≈ 3.93 µM)	1.56	3.13 (≈ 7.88 µM)
CCn1cc(C(=O)O)c(=O)c2cc(F)c(N3C[C@H]4CCC[C@@H](C3)N4C)cc21	1.56 (≈ 4.18 µM)	0.1 (≈ 0.268 µM)	0.39 (≈ 1.04 µM)	0.78 (≈ 2.09 µM)	1.56 (≈ 4.18 µM)	0.2 (≈ 0.536 µM)	1.56 (≈ 4.18 µM)	0.1 (≈ 0.268 µM)	6.25 (≈ 16.7 µM)	6.25 (≈ 16.7 µM)	3.12	6.25 (≈ 16.7 µM)
CN1C[C@@H]2C[C@H]1CN2c1nc2c(cc1F)c(=O)c(C(=O)O)cn2-c1ccc(F)cc1	3.13 (≈ 7.59 µM)	0.05 (≈ 0.121 µM)	0.39 (≈ 0.946 µM)	0.02 (≈ 0.0485 µM)	0.2 (≈ 0.485 µM)	0.1 (≈ 0.242 µM)	0.2 (≈ 0.485 µM)	0.2 (≈ 0.485 µM)	> 1.56	3.13 (≈ 7.59 µM)	1.56	> 3.13
CNn1cc(C(=O)O)c(=O)c2cc(F)c(N3CCN4CCC3CC4)cc21	> 25	0.1 (≈ 0.277 µM)	0.78 (≈ 2.16 µM)	0.1 (≈ 0.277 µM)	1.56 (≈ 4.33 µM)	< 0.05	0.39 (≈ 1.08 µM)	1.56 (≈ 4.33 µM)	12.5 (≈ 34.7 µM)	3.13 (≈ 8.69 µM)	1.56	6.25 (≈ 17.3 µM)
CN1C[C@@H]2C[C@H]1CN2c1cc2c(cc1F)c(=O)c(C(=O)O)cn2-c1ccc(F)cc1F	0.78 (≈ 1.82 µM)	0.05 (≈ 0.116 µM)	0.2 (≈ 0.466 µM)	0.01 (≈ 0.0233 µM)	0.2 (≈ 0.466 µM)	0.005 (≈ 0.0116 µM)	0.1 (≈ 0.233 µM)	0.1 (≈ 0.233 µM)	1.56 (≈ 3.63 µM)	> 3.13	0.78	0.78 (≈ 1.82 µM)
CN1[C@@H]2CC[C@H]1CN(c1cc3c(cc1F)c(=O)c(C(=O)O)cn3C)C2	12.5 (≈ 36.2 µM)	0.2 (≈ 0.579 µM)	1.56 (≈ 4.52 µM)	0.78 (≈ 2.26 µM)	3.13 (≈ 9.06 µM)	0.78 (≈ 2.26 µM)	3.13 (≈ 9.06 µM)	0.2 (≈ 0.579 µM)	> 25	0.78 (≈ 2.26 µM)	3.12	3.13 (≈ 9.06 µM)
CCn1cc(C(=O)O)c(=O)c2cc(F)c(N3C[C@@H]4C[C@H]3CN4)cc21	> 3.13	0.39 (≈ 1.18 µM)	0.39 (≈ 1.18 µM)	0.2 (≈ 0.604 µM)	0.39 (≈ 1.18 µM)	0.39 (≈ 1.18 µM)	0.78 (≈ 2.35 µM)	> 1.56	1.56 (≈ 4.71 µM)	1.56 (≈ 4.71 µM)	3.12	3.13 (≈ 9.45 µM)
O=C(O)c1cn(C2CC2)c2c(F)c(N3CCN4CCC3CC4)c(F)cc2c1=O	0.1 (≈ 0.257 µM)	0.01 (≈ 0.0257 µM)	0.1 (≈ 0.257 µM)	0.002 (≈ 0.00514 µM)	0.01 (≈ 0.0257 µM)	0.01 (≈ 0.0257 µM)	0.01 (≈ 0.0257 µM)	0.05 (≈ 0.128 µM)	0.39 (≈ 1 µM)	0.78 (≈ 2 µM)	0.39	0.39 (≈ 1 µM)
CN1C[C@@H]2C[C@H]1CN2c1c(F)cc2c(=O)c(C(=O)O)cn(-c3ccc(F)cc3)c2c1F	3.13 (≈ 7.29 µM)	0.2 (≈ 0.466 µM)	0.39 (≈ 0.908 µM)	0.02 (≈ 0.0466 µM)	0.39 (≈ 0.908 µM)	0.05 (≈ 0.116 µM)	0.2 (≈ 0.466 µM)	0.39 (≈ 0.908 µM)	> 1.56	1.56 (≈ 3.63 µM)	0.39	> 3.13
C=Cn1cc(C(=O)O)c(=O)c2cc(F)c(N3CCN4CCC3CC4)cc21	3.13 (≈ 8.76 µM)	0.05 (≈ 0.14 µM)	0.2 (≈ 0.56 µM)	0.05 (≈ 0.14 µM)	0.1 (≈ 0.28 µM)	0.02 (≈ 0.056 µM)	0.1 (≈ 0.28 µM)	0.2 (≈ 0.56 µM)	1.56 (≈ 4.37 µM)	0.39 (≈ 1.09 µM)	0.39	3.13 (≈ 8.76 µM)
Cl.O.O=C(O)c1cn(CCF)c2c(F)c(N3CCN4CCC3CC4)c(F)cc2c1=O	6.25	< 0.05	0.78	0.2	0.2	< 0.05	0.39	0.78	6.25	6.25	0.19	3.13
CN1C2CC[C@@H]1CCN(c1cc3c(cc1F)c(=O)c(C(=O)O)cn3-c1ccc(F)cc1)C2	> 3.13	1.56 (≈ 3.55 µM)	0.39 (≈ 0.887 µM)	0.2 (≈ 0.455 µM)	> 1.56	0.78 (≈ 1.77 µM)	1.56 (≈ 3.55 µM)	0.78 (≈ 1.77 µM)	> 1.56	0.13 (≈ 0.296 µM)	0.19	> 3.13
CN1[C@@H]2CCC[C@H]1CN(c1cc3c(cc1F)c(=O)c(C(=O)O)cn3C1CC1)C2.Cl	1.56	0.2	0.39	0.05	0.39	0.1	0.39	0.2	1.56	> 3.13	1.56	3.13
